Assay results: ChEMBL document CHEMBL1212917, “Substituted E-3-(3-indolylmethylene)-1,3-dihydroindol-2-ones with antitumor activity. In depth study of the effect on growth of breast cancer cells” (2010)
Structures can show the parent of a compound that is named as a salt. The source made the active and inactive calls. The rule behind the calls is not given here.

What was measured:
[1] = Growth inhibition of human leukemia cells after 48 hrs; assay type: functional; conditions: Leukemia cell; for CC50: read-out: LC50 (the source's name)
NSCLC = test: Growth inhibition of human NSCLC cells after 48 hrs; assay type: functional
[2] = Growth inhibition of human colon cancer cells after 48 hrs; assay type: functional; conditions: Cancer cell lines; for CC50: read-out: LC50 (the source's name)
[3] = Growth inhibition of human CNS cancer cells after 48 hrs; assay type: functional; conditions: Cancer cell lines; for CC50: read-out: LC50 (the source's name)
[4] = Growth inhibition of human melanoma cells after 48 hrs; assay type: functional; conditions: Melanoma cell; for CC50: read-out: LC50 (the source's name)
[5] = Growth inhibition of human Ovarian cancer cells after 48 hrs; assay type: functional; conditions: Cancer cell lines; for CC50: read-out: LC50 (the source's name)
[6] = Growth inhibition of human renal cancer cells after 48 hrs; assay type: functional; conditions: Cancer cell lines; for CC50: read-out: LC50 (the source's name)
[7] = Growth inhibition of human prostate cancer cells after 48 hrs; assay type: functional; conditions: Cancer cell lines; for CC50: read-out: LC50 (the source's name)
[8] = Growth inhibition of human breast cancer cells after 48 hrs; assay type: functional; conditions: Cancer cell lines; for CC50: read-out: LC50 (the source's name)
MCF7 [9] = test: Antiproliferative activity against human MCF7 cells assessed as increase in tumor suppressor p53 expression at 5 uM after 20 hrs by Western blotting; assay type: functional
Summary of the method: (§1)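 MCF-7 cells in RPMI 1640 with 10% FBS and 2 mM L-glutamine at 37°C, 5% CO2, plated at 2×10^4 cells/cm2. Compound added 24 h later to 5 μM (DMSO vehicle in controls) for 20 h. Lysed in HEPES pH 7.5 buffer with DTT, EDTA, CHAPS, Triton X-100 and protease inhibitors, then freeze-thawed twice. SDS-PAGE at 80 μg protein/lane and immunoblotting for total and phospho ERK1/2 and Akt, p53 and p21, with β-actin. Densitometry used for quantitation.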

[10] = biological target: RAC-alpha serine/threonine-protein kinase (Homo sapiens) (UniProt P31749); test: Inhibition of AKT phosphorylation in human MCF7 cells assessed as p-AKT level at 5 uM after 20 hrs by Western blotting; assay type: cell-based; summary of the method: as §1
MCF7 [11] = test: Antiproliferative activity against human MCF7 cells assessed as increase in tumor suppressor p21 expression at 5 uM after 20 hrs by Western blotting; assay type: functional; conditions: in the assay text read “24 hrs” for “20 hrs”
MCF7 [12] = test: Induction of apoptosis in human MCF7 cells assessed as Bax accumulation by immunofluorescence microscopy; assay type: functional, cell-based
Summary of the method: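 MCF-7 cells seeded on glass coverslips at 1×10^4 cells/cm2 and treated with 5 μM for 24 h. Fixed in 3% paraformaldehyde, washed in glycine and permeabilized in ice-cold 70% ethanol. Stained with mouse anti-Bax for 1 h at room temperature, then FITC anti-mouse IgG, with propidium iodide as nuclear counterstain. Imaged by confocal microscopy with excitation at 488 and 568 nm. Three experiments.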

MCF7 [13] = test: Cell cycle arrest in human MCF7 cells assessed as accumulation at G2/M phase at 200 nM after 24 to 48 hrs; assay type: functional, cell-based
Summary of the method: (§2)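 MCF-7 cells plated at 2×10^4 cells/cm2 and exposed to 200 nM compound for 24 and 48 h; DMSO-treated controls. Cells detached with trypsin/EDTA and washed in PBS. Stained 30 min at room temperature in the dark with 50 μg/mL propidium iodide, 10 μg/mL RNase, 0.01% NP-40 and 0.1% sodium citrate. DNA content read by flow cytometry. Means ± s.e.m. of three determinations.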

MCF7 [14] = test: Cell cycle arrest in human MCF7 cells assessed as accumulation at subG1 phase at 200 nM after 24 to 48 hrs; assay type: functional, cell-based; summary of the method: as §2
MCF7 [15] = test: Growth inhibition of human MCF7 cells at 200 nM after 48 hrs by trypan blue exclusion cell counting

RAC-alpha serine/threonine-protein kinase (Homo sapiens), sequence (P31749 whole entry): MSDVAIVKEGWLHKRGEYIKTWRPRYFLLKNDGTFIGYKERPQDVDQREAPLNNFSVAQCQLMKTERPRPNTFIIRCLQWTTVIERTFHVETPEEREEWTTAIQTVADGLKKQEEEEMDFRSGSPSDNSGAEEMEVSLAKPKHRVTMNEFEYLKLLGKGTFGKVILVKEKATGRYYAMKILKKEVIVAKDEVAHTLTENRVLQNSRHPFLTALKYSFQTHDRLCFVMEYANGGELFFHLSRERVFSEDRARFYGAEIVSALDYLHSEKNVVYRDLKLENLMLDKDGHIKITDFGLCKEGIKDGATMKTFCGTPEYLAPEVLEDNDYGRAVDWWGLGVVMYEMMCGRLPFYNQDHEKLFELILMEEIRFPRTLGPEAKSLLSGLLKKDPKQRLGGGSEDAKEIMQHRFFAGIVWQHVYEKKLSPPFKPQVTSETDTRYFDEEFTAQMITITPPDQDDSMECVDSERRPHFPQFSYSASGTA

Row | SMILES | GI50 [1] | CC50 [1] | GI50 (NSCLC) | LC50 (NSCLC) | GI50 [2] | CC50 [2] | GI50 [3] | CC50 [3] | GI50 [4] | CC50 [4] | GI50 [5] | CC50 [5] | GI50 [6] | CC50 [6] | GI50 [7] | CC50 [7] | GI50 [8] | CC50 [8] | Activity (MCF7 [9]) | TGI [7] | other results
1 | COc1cc2c(cc1C)N(C)C(=O)/C2=C/c1c(Cl)[nH]c2ccccc12 | 0.26 µM | 69.2 µM | 0.58 µM | 57.5 µM | 0.37 µM | 46.8 µM | 0.32 µM | 47.9 µM | 0.71 µM | 51.3 µM | 0.6 µM | 61.7 µM | 0.62 µM | 56.2 µM | 0.32 µM | 69.2 µM | 0.3 µM | 57.5 µM | Active |  | 
2 | COc1cc2c(/C=C3/C(=O)Nc4cc(Cl)ccc43)c(Cl)n(C)c2cc1C | 0.02 µM | 39.8 µM | 0.07 µM | 93.3 µM | 0.02 µM | 25.1 µM | 0.02 µM | 23.4 µM | 0.02 µM | 50.1 µM | 0.03 µM | 52.5 µM | 0.04 µM | 70.8 µM | 0.02 µM | 21.4 µM | 0.05 µM | 72.4 µM | Active | 3.02 µM | fold change (FC) (MCF7 [9]; in the assay text read “after 24 hrs” for “after 20 hrs”): 3; Activity [10]: Active; Activity (MCF7 [11]): 90%; Activity (MCF7 [12]): Active; Activity (MCF7 [13]): Active; Activity (MCF7 [14]): Active; Activity (MCF7 [15]): Active
3 | COc1cc2c(cc1C)NC(=O)/C2=C/c1c[nH]c2ccccc12 | 8.71 µM |  | 13.5 µM | 89.1 µM | 8.13 µM | 95.5 µM | 10 µM | 95.5 µM | 13.2 µM | 81.3 µM | 12.6 µM | 97.7 µM | 11.5 µM | 85.1 µM | 13.8 µM | 91.2 µM | 11.8 µM | 91.2 µM |  | 36.3 µM | TGI [1]: 55 µM; TGI (NSCLC): 43.6 µM; TGI [2]: 52.5 µM; TGI [3]: 33.9 µM; TGI [4]: 37.1 µM; TGI [5]: 45.7 µM; TGI [6]: 38 µM; TGI [8]: 40.7 µM
4 | COc1cc2c(cc1C)N(C)C(=O)/C2=C/c1c(Cl)n(C)c2cc(C)c(OC)cc12 | 6.92 µM |  | 19.5 µM | 93.3 µM | 20.4 µM | 97.7 µM | 10.5 µM | 61.7 µM | 16.2 µM |  | 18.6 µM | 89.1 µM | 15.8 µM | 77.6 µM | 35.5 µM |  | 6.76 µM | 83.2 µM |  |  | 
5 | CC[C@]1(O)C[C@H]2CN(CCc3c([nH]c4ccccc34)[C@@](C(=O)OC)(c3cc4c(cc3OC)N(C=O)[C@H]3[C@@](O)(C(=O)OC)[C@H](OC(C)=O)[C@]5(CC)C=CCN6CC[C@]43[C@@H]65)C2)C1 [VINCRISTINE SULFATE] | 0.1 µM | 631 µM | 0.25 µM |  | 0.1 µM | 79.4 µM | 0.13 µM | 200 µM | 0.16 µM | 251 µM | 0.32 µM | 316 µM | 0.32 µM | 251 µM | 0.13 µM | 316 µM | 0.32 µM | 316 µM |  |  | 
